An excerpt weighted towards active compounds, which were near 6.7% of everything screened.
GRIN3A LBD mod: modulators (binders) of human NR3A ligand-binding domain; Tm shift relative to glycine control, % at 25 µM; NR3A LBD differential scanning fluorimetry, Tm shift; 0% = protein alone, 100% = glycine-bound protein; 340,000 compounds, 2.5% hits;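 active means melting temperature shift of at least 10% of the positive control shift, at one fixed dose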
PREPL inh: human PREPL enzyme inhibition | Q4J6C6 | recombinant PREPL, fluorescence polarization activity-based probe | inhibition, % at 5.96 µM | 320,000 compounds, 0.68% hits | AID 2751; in the data active means inhibition above about 43%
Target sequence (Q4J6C6 whole entry, looked up): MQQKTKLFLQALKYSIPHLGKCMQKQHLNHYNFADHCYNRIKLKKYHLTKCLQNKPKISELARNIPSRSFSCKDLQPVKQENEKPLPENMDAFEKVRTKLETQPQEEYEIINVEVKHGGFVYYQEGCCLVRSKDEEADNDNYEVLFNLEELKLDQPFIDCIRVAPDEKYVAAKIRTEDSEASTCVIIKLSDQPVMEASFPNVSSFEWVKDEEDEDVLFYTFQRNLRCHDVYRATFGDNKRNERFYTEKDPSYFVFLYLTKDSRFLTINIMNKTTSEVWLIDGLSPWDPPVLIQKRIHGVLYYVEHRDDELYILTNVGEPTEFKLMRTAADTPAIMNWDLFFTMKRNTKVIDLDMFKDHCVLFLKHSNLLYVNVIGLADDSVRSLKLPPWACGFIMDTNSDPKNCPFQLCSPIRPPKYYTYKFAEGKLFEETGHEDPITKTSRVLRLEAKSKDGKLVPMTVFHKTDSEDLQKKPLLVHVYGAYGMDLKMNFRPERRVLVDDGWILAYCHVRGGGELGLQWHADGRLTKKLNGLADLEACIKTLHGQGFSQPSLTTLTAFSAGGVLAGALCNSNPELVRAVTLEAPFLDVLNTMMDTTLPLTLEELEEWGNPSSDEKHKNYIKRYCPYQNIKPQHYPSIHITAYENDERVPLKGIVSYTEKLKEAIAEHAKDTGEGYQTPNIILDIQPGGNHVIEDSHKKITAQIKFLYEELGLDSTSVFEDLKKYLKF
T cruzi inh: T. cruzi replication inhibition; T. cruzi beta-gal in NIH3T3, luminescence, 90 h; inhibition, % (concentration not given with the values); 300,000 compounds, 1.4% hits; AID 1885;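 active means mean inhibition across valid replicates above about 55%, limit read from the data; inconclusive means mean below that limit but half or more replicates reach it; inactive means mean below it, under half of replicates reach it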;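 further: signal also drops with host cell toxicity which is not excluded here; higher percent means less beta-gal luminescence so fewer parasites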
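Assay system: NIH/3T3 fibroblasts plus reporter T. cruzi. Amount: NIH/3T3 cells, 5,000 per well. Buffer or medium: DMEM, 2% fetal bovine serum. Doses: compound pinned at 50 nL/well, DMSO. Schedule: ≥90 h infection period, 3 h prior cell attachment. Signal: luminescent β-galactosidase signal after 60 min lysis. Read-out: parasite load inhibition, %.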
Beta cell apopt: blocks beta cell apoptosis; 300,000 compounds, 0.8% hits; INS-1E cytokine-induced death, ATP luminescence, 48 h; percent of positive-control rescue, neutral wells zero; protection from apoptosis, % (test concentration not listed);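 active means Every replicate reaches about 75%, or at least half do and their mean reaches it too, limit read from the data; inconclusive means At least half of replicates reach the limit but their mean does not; inactive means Under half of replicates reach the limit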;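 further: higher means more ATP so stronger rescue from cytokine killing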
CHOP inhibitor: blocks CHOP induction under ER stress | inhibition, % at 10 µM | CHO-K1 CHOP-promoter luciferase, tunicamycin-induced, 15-18 h | 220,000 compounds, 3.8% hits;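 active means compounds that reduced the stress-induced luciferase reporter signal by more than about 70% of percent inhibition, limit read from the data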
CSC inhib: cancer stem cell inhibition. 300,000 compounds, 1.1% hits. cancer stem cell-like cells viability, luminescence. AID 2717. inhibition, % at 7.5 µM; in the data active means inhibition above about 75%; inconclusive means no clear call, values can overlap the other calls; tested in HMLE shEcad cells
Each line names hits and unclear results; the compound was inactive in the other large screens; ! = repeats disagree.

C=CCn1c(O)c(N=NC(=S)Nc2ccc(OC)c(Cl)c2)c2ccccc21	T cruzi inh 57
CC(=O)Oc1ccc(-c2csc(Nc3cccc(C)n3)n2)cc1	CSC inhib 79 (no result: Beta cell apopt, CHOP inhibitor)
O=C(N/N=C/c1cccc(O)c1)c1csc2ccccc12	GRIN3A LBD mod 22.3
COc1ccc(C(C(=O)NC(C)(C)C)N(Cc2cccnc2)C(=O)CCC(=O)Nc2cc(C)on2)cc1 (centres undefined)	none (no result: CHOP inhibitor, CSC inhib)
O=C(NNC(=O)c1ccccc1O)c1ccc(NS(=O)(=O)c2ccc(F)c(F)c2)cc1	none (no result: Beta cell apopt, CHOP inhibitor)
CCCN(CCC)CCCOC(=O)c1ccc(Cl)cc1Cl	none (no result: Beta cell apopt)
COc1ccc(NC(=O)c2ccccc2[N+](=O)[O-])cc1	none
CCOC(=O)C1(C(=O)O)NC(=O)CC1c1ccccc1 (centres undefined)	GRIN3A LBD mod 12
CCCc1nc2sc3c(c2c(=O)n1NC(=O)c1ccco1)CC(C)(C)OC3	none
CC(=O)Nc1ccc(S(=O)(=O)NC2=C(N3CCN(Cc4ccccc4)CC3)C(=O)c3ccccc3C2=O)cc1	none
Cc1ccc(NS(=O)(=O)c2cc(NC(=O)c3ccc4c(c3)NC(=O)CS4)ccc2C)c(C)c1	GRIN3A LBD mod 22
O=C(Nc1nccs1)c1cc(-c2ccccc2)nn1-c1ccccc1	GRIN3A LBD mod 11.5
CCNc1nc(SCCOc2ccc(C)cc2)nc(N(C)C)n1	none
O=C(Nc1ccc(Cl)cc1)Nc1ccon1	GRIN3A LBD mod 14.3 (no result: CHOP inhibitor, CSC inhib)
CCOc1ccc(C2CC(=O)NC(SC)=C2C#N)cc1 (centres undefined)	none
O=C(NCc1ccccc1Cl)C1CCC(CNc2c(N3CCOCC3)c(=O)c2=O)CC1 (centres undefined)	none
O=C(Nc1ccc2nc3n(c(=O)c2c1)CCCCC3)C(=O)N1CCN(c2ccc(F)cc2)CC1	none (no result: CHOP inhibitor)
COc1ccccc1C(=O)Nc1sc2c(c1C#N)CCC2	none (no result: Beta cell apopt, CHOP inhibitor)
CCC(C)(C)NC(=O)C(c1ccc(C)o1)N(Cc1cccs1)C(=O)Cn1nnc2ccccc21 (centres undefined)	CHOP inhibitor 77
CC(=O)Nc1csc2ccccc12	none
Cc1ccc2oc(NC(=O)N3CCOCC3)cc(=O)c2c1	none
COC(=O)CCCCC(=O)C1C(=O)CC(C)(C)C(C(=O)OC)C1=O (centres undefined)	GRIN3A LBD mod 12.2
CC[C@H](C)[C@@H](NC(=O)O[C@@H]1C(=O)c2cc(Br)ccc2O[C@H]1c1cccc(OC)c1)C(=O)OC	none (no result: T cruzi inh)
COC(=O)CC/C(C)=N\Nc1ccc([N+](=O)[O-])cc1[N+](=O)[O-]	CHOP inhibitor 75.1
Cc1ccc(Cn2c(C(CO)Nc3nc(-c4ccc(F)cc4)cs3)nc3ccccc32)cc1 (centres undefined)	GRIN3A LBD mod 19 (no result: CHOP inhibitor)
Fc1cccc(Nc2nc3ccccc3n3nnnc23)c1	CHOP inhibitor 87
C=C[C@]1(C)C[C@@H](OC(=O)CSCCN(CC)CC)[C@]2(C)C(C)CC[C@]3(CCC(=O)[C@H]32)[C@@H](C)[C@@H]1O (some centres undefined)	T cruzi inh 58.8! (no result: CHOP inhibitor)
Cc1cc2oc(C(=O)Nc3ccc(S(=O)(=O)Nc4nccs4)cc3)cc(=O)c2cc1Cl	GRIN3A LBD mod 17.4
CCOC(=O)c1sc(=S)n(-c2ccccc2OC)c1N	GRIN3A LBD mod 16
CCOC(=O)c1sc(Nc2ccc(Br)cc2)nc1C	GRIN3A LBD mod 14 (no result: Beta cell apopt)
NC(=O)c1c(NC(=O)C2COc3ccccc3O2)sc2c1CCN(Cc1ccccc1)C2 (centres undefined)	CHOP inhibitor 79.0
CC(C)N(C(=O)[C@H]1C[C@H](CC(=O)NCC23CC4CC(CC(C4)C2)C3)C(=O)N2CCc3c([nH]c4cc(CCC(=O)N(C)C)ccc34)[C@]12C)C(C)C	none (no result: PREPL inh, T cruzi inh, Beta cell apopt, CHOP inhibitor, CSC inhib)
Cn1c(=O)c2c(SC3CCCC3)nc(C3CC3)nc2n(C)c1=O	CHOP inhibitor 79.9 (no result: CSC inhib)
CC(NC(=O)CN1C(=O)NC(Cc2ccccc2)(Cc2ccccc2)C1=O)C12CC3CC(CC(C3)C1)C2 (centres undefined)	T cruzi inh 61, CHOP inhibitor 84
CC(=O)N(C(C)=O)n1c(/C=C/c2cccc([N+](=O)[O-])c2)nc2ccccc2c1=O	CHOP inhibitor 93 (no result: CSC inhib)
NC(=O)c1sc2nnc(-c3ccccc3)c(-c3ccccc3)c2c1N	none (no result: T cruzi inh)
C=CCn1c(SCC(=O)NC2CCCc3ccccc32)nnc1-c1ccncc1 (centres undefined)	none (no result: Beta cell apopt)
CCCC(=O)c1ccc(N2CCN(C(=O)c3ccccc3Br)CC2)c(F)c1	CHOP inhibitor 74.1
COc1ccc2cc(/C(C)=N/NC(=S)Nc3cc(S(=O)(=O)N4CCOCC4)ccc3N3CCOCC3)ccc2c1	T cruzi inh 68.9 (no result: GRIN3A LBD mod)
COc1cccc(Nc2nc3ccccc3n3nnnc23)c1	CHOP inhibitor 88
O=C(Nc1nnc(-c2cccs2)s1)c1cccc(F)c1	CHOP inhibitor 93.3 (no result: T cruzi inh)
CC1CCCCN1C(=O)CSc1nc(C2CC2)nc2ccccc12 (centres undefined)	none (no result: CHOP inhibitor, CSC inhib)

Compound activity deposited in PubChem BioAssay by several laboratories.
